A word on the IC50: it is the midpoint of a concentration-inhibition curve. High values mean lower potency, low ones higher potency.

Consider 33 compounds from ChEMBL document CHEMBL1221292, “Design, synthesis, and evaluation of quinazoline T cell proliferation inhibitors” (Bioorg Med Chem, 2010).

SMILES strings stand for the structures. Activity calls are given as the source filed them. No cut-off for these calls is given here.

Holding throughout (assay type): functional, cell-based
One assay has as its system PBMC. The assay can be described thus: Antiproliferative activity against ConA-stimulated human PBMC after 72 hrs by BrdU incorporation assay. The gist of the method: (§1)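 Cells grown in RPMI at 37 °C, 5% CO2, then serum-starved 12 h. PBMC stimulated with ConA 10 µg/mL; Jurkat need no stimulation. 1 × 10^5 cells cultured 3 days with or without inhibitor, duplicate wells. Labelled with 10 µM BrdU, DNA denatured, anti-BrdU-POD added, colorimetric TMB read-out; IC50 derived.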

Another assay relates to Jurkat. The assay can be described thus: Antiproliferative activity against human Jurkat cells after 72 hrs by BrdU incorporation assay. Summed up: as §1
On the technique in general: Incorporation of labelled thymidine or its analogues reports DNA synthesis.

Another assay concerns Splenocyte. The assay can be described thus: Inhibition of irradiated BALB/c mouse splenocyte-stimulated IL2 secretion in 2C mouse splenocyte after 72 hrs by mixed lymphocyte reaction. Summed up: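 MLR: splenocytes from 2c mice stimulated by irradiated BALB/c splenocytes in the presence of compound at the specified concentrations, 96-well cultures up to 72 h. Supernatants collected at 24, 48 and 72 h; IL-2 measured by ELISA at 450 nm.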

As for `Cc1ccc(Nc2nc(-c3cc(O)c(O)c(O)c3)nc3ccccc23)cc1`, the IC50 in the assay on PBMC and in the assay on Jurkat was 850 nM in each case. The inhibition result in the assay on Splenocyte was “Active”.

As to `Oc1cc(-c2nc(Nc3ccc(Cl)cc3)c3ccccc3n2)cc(O)c1O`, the IC50 came to 550 nM with PBMC and 4250 nM in the assay on Jurkat.

For `Nc1ccc(CNc2nc(-c3cc(O)c(O)c(O)c3)nc3ccccc23)cc1`, the IC50 worked out at 570 nM with PBMC and 670 nM in the assay with Jurkat.

For the compound `COc1cc(-c2nc(Nc3ccc4c(c3)OCO4)c3ccccc3n2)cc(OC)c1OC`, the IC50 in the assay on PBMC amounted to 380 nM; in the assay on Jurkat, 600 nM.

Consider `COc1cc(-c2nc(NCc3ccccc3)c3ccccc3n2)cc(OC)c1OC`, for which the IC50 was 3250 nM in the assay on PBMC and 600 nM in the assay with Jurkat.

On to `Oc1cc(-c2nc(NCc3ccccc3)c3ccccc3n2)cc(O)c1O`, for which the 50% inhibitory concentration (IC50) came out at 7000 nM with PBMC and 950 nM in the assay on Jurkat.

Consider `Oc1cc(-c2nc(Nc3ccc4c(c3)OCO4)c3ccccc3n2)cc(O)c1O`, for which the IC50 came out at 5500 nM in the assay on PBMC and 800 nM in the assay with Jurkat.

In the case of `COc1ccc(Nc2nc(-c3cc(O)c(O)c(O)c3)nc3ccccc23)cc1`, the figures for the IC50 with PBMC and in the assay on Jurkat were 500 nM and 550 nM, respectively.

As to `COc1cc(-c2nc(Nc3ccc4[nH]ncc4c3)c3ccccc3n2)cc(OC)c1OC`, the half-inhibitory concentration (IC50) in the assay on PBMC came to 600 nM; in the assay on Jurkat, 700 nM.

As for `Oc1cc(-c2nc(Nc3ccc4nc[nH]c4c3)c3ccccc3n2)cc(O)c1O`, the IC50 in the assay on PBMC was 4340 nM; in the assay on Jurkat, 2570 nM.

For `Oc1cc(-c2nc(Nc3ccc4cn[nH]c4c3)c3ccccc3n2)cc(O)c1O`, the results for the IC50 in the assay with PBMC and in the assay on Jurkat were 500 nM and 690 nM, respectively.

For the compound `COc1cc(-c2nc(NCc3ccc(N)cc3)c3ccccc3n2)cc(OC)c1OC`, the IC50 stood at 380 nM in the assay on PBMC and 480 nM in the assay with Jurkat.

As to `Oc1ccc(Nc2nc(-c3cc(O)c(O)c(O)c3)nc3ccccc23)cc1`, the IC50 with PBMC was 970 nM; with Jurkat it was 1120 nM.

With `COc1cc(-c2nc(Nc3ccc(Cl)cc3)c3ccccc3n2)cc(OC)c1OC`, the IC50 in the assay with PBMC is 300 nM; in the assay with Jurkat, 530 nM.

Take `COc1cc(-c2nc(Nc3ccccc3)c3ccccc3n2)cc(OC)c1OC`: the IC50 in the assay with PBMC turned out to be 280 nM; with Jurkat, 380 nM.

In the case of `COc1ccc(CNc2nc(-c3cc(O)c(O)c(O)c3)nc3ccccc23)cc1`, the IC50 in the assay on PBMC amounted to 3260 nM; with Jurkat, 5430 nM.

Consider `COc1cc(-c2nc(Nc3ccc4cn[nH]c4c3)c3ccccc3n2)cc(OC)c1OC`, for which the 50% inhibitory concentration (IC50) in the assay on PBMC stood at 450 nM; with Jurkat it was 600 nM.

Regarding `CCCCCCCCOc1ccc(Nc2nc(-c3cc(OC)c(OC)c(OC)c3)nc3ccccc23)cc1`, the figures for the IC50 in the assay with PBMC and with Jurkat were 2400 nM and 850 nM, respectively.

For the compound `COc1cc(-c2nc(Nc3ccc(C)cc3C)c3ccccc3n2)cc(OC)c1OC`, the IC50 with PBMC is 750 nM; with Jurkat, 2600 nM.

Regarding `Oc1cc(-c2nc(Nc3ccc4[nH]ncc4c3)c3ccccc3n2)cc(O)c1O`, the IC50 was 780 nM in the assay with PBMC and 710 nM in the assay on Jurkat.

`Oc1cc(-c2nc(NCc3ccc(F)c(F)c3)c3ccccc3n2)cc(O)c1O`: the IC50 with PBMC turned out to be 280 nM; in the assay on Jurkat, 600 nM.

Regarding `COc1cc(-c2nc(Nc3ccc(OC(F)(F)F)cc3)c3ccccc3n2)cc(OC)c1OC`, the results for the IC50 with PBMC and in the assay on Jurkat were 400 nM and 180 nM, respectively.

Regarding `COc1cc(-c2nc(NCc3ccc(Cl)c(Cl)c3)c3ccccc3n2)cc(OC)c1OC`, the IC50 in the assay on PBMC came out at 300 nM; in the assay on Jurkat, 730 nM.

Regarding `CCCCCCCCOc1ccc(Nc2nc(-c3cc(O)c(O)c(O)c3)nc3ccccc23)cc1`, the IC50 with PBMC was found to be 4530 nM; with Jurkat, 4250 nM.

Turning to `Oc1cc(-c2nc(Nc3ccccc3)c3ccccc3n2)cc(O)c1O`, the IC50 in the assay on PBMC worked out at 650 nM; in the assay with Jurkat, 5500 nM.

`COc1cc(-c2nc(NCc3ccc(F)c(F)c3)c3ccccc3n2)cc(OC)c1OC`: the figures for the IC50 in the assay with PBMC and in the assay on Jurkat were 200 nM and 730 nM, respectively.

As to `COc1ccc(CNc2nc(-c3cc(OC)c(OC)c(OC)c3)nc3ccccc23)cc1`, the IC50 was 500 nM in the assay on PBMC and 1100 nM in the assay on Jurkat.

Take `Oc1cc(-c2nc(NCc3ccc(Cl)c(Cl)c3)c3ccccc3n2)cc(O)c1O`: the IC50 is 2600 nM in the assay with PBMC and 3640 nM with Jurkat.

For `COc1cc(-c2nc(Nc3ccc4nc[nH]c4c3)c3ccccc3n2)cc(OC)c1OC`, the IC50 in the assay on PBMC was determined as 430 nM; in the assay with Jurkat, 1500 nM.

As for `COc1cc(-c2nc(Nc3ccc(O)cc3)c3ccccc3n2)cc(OC)c1OC`, the IC50 in the assay on PBMC is 300 nM; in the assay on Jurkat it was 230 nM.

Consider `COc1ccc(Nc2nc(-c3cc(OC)c(OC)c(OC)c3)nc3ccccc23)cc1`, for which the values for the IC50 in the assay with PBMC and with Jurkat were 500 nM and 1100 nM, respectively.

Turning to `Oc1cc(-c2nc(Nc3ccc(OC(F)(F)F)cc3)c3ccccc3n2)cc(O)c1O`, the IC50 in the assay on PBMC is 2780 nM; with Jurkat it was 3240 nM.

For the compound `Cc1ccc(Nc2nc(-c3cc(O)c(O)c(O)c3)nc3ccccc23)c(C)c1`, the IC50 was 730 nM in the assay on PBMC and 3700 nM in the assay on Jurkat.
